According to ChEMBL document CHEMBL1926509, “Discovery of pyrazolo[1,5-a]pyridines as p110α-selective PI3 kinase inhibitors” (Bioorg Med Chem, 2012):

Assays:
[1] = molecular target: T1, Phosphatidylinositol 4,5-bisphosphate 3-kinase catalytic subunit delta isoform (Homo sapiens, UniProt O00329); assay: Inhibition of recombinant PI3K p110delta using L-alpha-phosphatidylinositol as substrate and [gamma33P]ATP after 60 mins by thin layer chromatographic technique
T1 sequence (O00329 whole entry): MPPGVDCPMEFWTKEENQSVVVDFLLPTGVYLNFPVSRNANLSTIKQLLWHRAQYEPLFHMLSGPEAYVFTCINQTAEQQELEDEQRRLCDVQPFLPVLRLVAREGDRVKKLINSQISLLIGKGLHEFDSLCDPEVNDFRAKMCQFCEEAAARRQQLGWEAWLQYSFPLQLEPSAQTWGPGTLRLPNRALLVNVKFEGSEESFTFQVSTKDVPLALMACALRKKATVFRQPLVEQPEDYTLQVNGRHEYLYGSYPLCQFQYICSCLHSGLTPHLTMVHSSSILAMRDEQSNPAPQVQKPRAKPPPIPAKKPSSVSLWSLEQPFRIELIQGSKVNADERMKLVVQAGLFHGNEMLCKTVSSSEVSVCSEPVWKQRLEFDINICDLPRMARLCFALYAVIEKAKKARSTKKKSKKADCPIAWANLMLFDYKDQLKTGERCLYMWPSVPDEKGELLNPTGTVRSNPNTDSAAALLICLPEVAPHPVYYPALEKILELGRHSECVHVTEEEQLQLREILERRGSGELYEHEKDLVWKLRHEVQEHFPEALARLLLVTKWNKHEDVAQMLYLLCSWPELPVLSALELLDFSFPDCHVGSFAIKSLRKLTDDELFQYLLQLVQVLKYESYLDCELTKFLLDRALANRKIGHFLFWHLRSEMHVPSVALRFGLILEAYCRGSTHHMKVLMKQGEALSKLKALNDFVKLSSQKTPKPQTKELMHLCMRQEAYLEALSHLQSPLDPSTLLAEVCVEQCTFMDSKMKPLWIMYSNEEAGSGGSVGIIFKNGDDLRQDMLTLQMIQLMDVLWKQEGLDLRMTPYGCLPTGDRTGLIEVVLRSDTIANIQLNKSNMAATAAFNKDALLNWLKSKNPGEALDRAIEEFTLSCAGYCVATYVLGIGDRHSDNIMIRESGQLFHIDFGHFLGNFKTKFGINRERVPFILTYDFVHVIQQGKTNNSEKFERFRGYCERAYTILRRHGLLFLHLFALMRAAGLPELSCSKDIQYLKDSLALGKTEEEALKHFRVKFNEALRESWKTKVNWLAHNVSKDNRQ
Outline: (§1)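 In-house recombinant class Ia PI3K isoform (0.1 µg) with L-α-phosphatidylinositol substrate in lipid kinase buffer (Tris–HCl pH 7.4, NaCl, EDTA), 1% DMSO final. Started with ATP mix (5 mM MgCl₂, 100 µM ATP plus [γ-³³P]ATP), 1 h at room temperature, stopped with 1 M HCl. Lipids extracted in two steps, separated by TLC, read by phosphorimager. Nine inhibitor concentrations; IC50 averaged over two experiments.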

[2] = Cytotoxicity against human NZB5 cells expressing wild type p110alpha assessed as inhibition of [3H]thymidine incorporation after 5 days; format: functional, cell-based
Outline: (§2)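 Early-passage lab-derived lines in α-MEM with insulin, transferrin, selenite and 5% FBS. Seeded at 1000 cells/well; drug added in 10-fold steps up to 20 µM. Incubated five days under 5% O₂/5% CO₂/90% N₂, with ³H-thymidine (0.04 µCi/well) over the last 6 h. Duplicates per dose; least-squares exponential fit; IC50 is the concentration giving 50% less incorporation.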

[3] = molecular target: Phosphatidylinositol 4,5-bisphosphate 3-kinase catalytic subunit alpha isoform (Homo sapiens, UniProt P42336); assay: Inhibition of recombinant PI3K p110alpha using L-alpha-phosphatidylinositol as substrate and [gamma33P]ATP after 60 mins by thin layer chromatographic technique; outline: as §1
[4] = molecular target: Phosphatidylinositol 4,5-bisphosphate 3-kinase catalytic subunit beta isoform (Homo sapiens, UniProt P42338); assay: Inhibition of recombinant PI3K p110beta using L-alpha-phosphatidylinositol as substrate and [gamma33P]ATP after 60 mins by thin layer chromatographic technique; outline: as §1
[5] = Cytotoxicity against human NZOV9 cells expressing p110alpha Y1021C mutant assessed as inhibition of [3H]thymidine incorporation after 5 days; format: functional, cell-based; outline: as §2
[6] = Selectivity ratio of IC50 for PI3K p110delta to IC50 for PI3K p110alpha
[7] = Selectivity ratio of IC50 for PI3K p110beta to IC50 for PI3K p110alpha

Phosphatidylinositol 4,5-bisphosphate 3-kinase catalytic subunit beta isoform, sequence (P42338 whole entry, canonical isoform): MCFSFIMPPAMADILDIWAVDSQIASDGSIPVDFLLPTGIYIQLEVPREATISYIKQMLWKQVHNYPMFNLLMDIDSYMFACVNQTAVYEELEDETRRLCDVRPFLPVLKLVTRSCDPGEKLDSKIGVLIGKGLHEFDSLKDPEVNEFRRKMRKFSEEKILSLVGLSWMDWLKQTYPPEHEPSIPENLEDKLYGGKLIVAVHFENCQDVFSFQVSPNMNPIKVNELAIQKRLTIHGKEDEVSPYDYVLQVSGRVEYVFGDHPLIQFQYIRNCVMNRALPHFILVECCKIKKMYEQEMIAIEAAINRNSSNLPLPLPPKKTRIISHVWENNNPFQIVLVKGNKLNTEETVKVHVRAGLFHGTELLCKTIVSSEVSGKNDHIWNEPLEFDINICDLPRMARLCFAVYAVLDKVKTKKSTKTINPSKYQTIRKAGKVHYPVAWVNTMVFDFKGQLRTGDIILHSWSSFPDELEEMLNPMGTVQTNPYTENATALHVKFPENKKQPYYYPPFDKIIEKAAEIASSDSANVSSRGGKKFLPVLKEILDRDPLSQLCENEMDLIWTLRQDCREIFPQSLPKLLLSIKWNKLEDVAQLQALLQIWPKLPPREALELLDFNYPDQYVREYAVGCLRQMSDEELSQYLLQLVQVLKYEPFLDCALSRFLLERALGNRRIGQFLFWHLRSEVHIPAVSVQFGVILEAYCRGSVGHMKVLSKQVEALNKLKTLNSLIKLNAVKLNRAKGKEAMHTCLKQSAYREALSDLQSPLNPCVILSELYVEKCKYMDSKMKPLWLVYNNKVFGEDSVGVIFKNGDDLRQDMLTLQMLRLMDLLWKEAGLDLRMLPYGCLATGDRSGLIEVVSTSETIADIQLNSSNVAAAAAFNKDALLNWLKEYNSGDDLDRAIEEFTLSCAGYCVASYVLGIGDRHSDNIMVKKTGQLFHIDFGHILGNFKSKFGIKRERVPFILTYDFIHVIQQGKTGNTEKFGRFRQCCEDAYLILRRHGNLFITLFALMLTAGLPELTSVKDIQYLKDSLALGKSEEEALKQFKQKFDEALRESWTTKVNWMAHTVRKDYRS
Phosphatidylinositol 4,5-bisphosphate 3-kinase catalytic subunit alpha isoform, sequence (P42336 whole entry, canonical isoform): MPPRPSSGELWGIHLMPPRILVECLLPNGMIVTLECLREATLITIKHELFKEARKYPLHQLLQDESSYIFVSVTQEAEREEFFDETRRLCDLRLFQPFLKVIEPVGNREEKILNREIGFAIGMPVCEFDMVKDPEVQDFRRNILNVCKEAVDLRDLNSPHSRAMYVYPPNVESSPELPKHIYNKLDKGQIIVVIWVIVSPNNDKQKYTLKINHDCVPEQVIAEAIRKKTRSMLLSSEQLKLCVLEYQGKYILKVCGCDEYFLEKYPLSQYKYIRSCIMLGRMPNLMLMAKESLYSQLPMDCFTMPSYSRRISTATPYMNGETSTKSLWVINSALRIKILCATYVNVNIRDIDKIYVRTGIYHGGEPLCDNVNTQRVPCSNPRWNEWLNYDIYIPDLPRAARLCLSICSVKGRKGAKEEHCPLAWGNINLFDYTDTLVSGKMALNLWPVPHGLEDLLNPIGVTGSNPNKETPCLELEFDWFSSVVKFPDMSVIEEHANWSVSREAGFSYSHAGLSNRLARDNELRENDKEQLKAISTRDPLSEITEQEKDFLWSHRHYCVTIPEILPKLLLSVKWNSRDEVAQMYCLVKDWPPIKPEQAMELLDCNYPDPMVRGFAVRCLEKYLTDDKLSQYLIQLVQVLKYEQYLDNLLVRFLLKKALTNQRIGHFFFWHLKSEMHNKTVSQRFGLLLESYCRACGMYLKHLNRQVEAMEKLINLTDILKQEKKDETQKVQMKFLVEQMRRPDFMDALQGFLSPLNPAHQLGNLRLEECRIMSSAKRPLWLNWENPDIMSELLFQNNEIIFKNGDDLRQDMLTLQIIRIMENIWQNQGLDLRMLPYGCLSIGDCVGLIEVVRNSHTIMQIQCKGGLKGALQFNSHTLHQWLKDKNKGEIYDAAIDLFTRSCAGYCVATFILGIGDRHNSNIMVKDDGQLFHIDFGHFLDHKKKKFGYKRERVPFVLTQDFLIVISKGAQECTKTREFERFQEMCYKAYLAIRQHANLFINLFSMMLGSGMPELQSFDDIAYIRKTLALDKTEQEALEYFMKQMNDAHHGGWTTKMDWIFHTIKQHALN

IC50 [1] | IC50 [3] | IC50 [4] | Ratio IC50 [6] | Ratio IC50 [7] | Structure (SMILES) | IC50 [2] | IC50 [5]
> 1000 nM | > 1000 nM | > 1000 nM |  |  | Cc1ccc([N+](=O)[O-])cc1S(=O)(=O)N(C)/N=C/c1cnn2cccc(C)c12 | 18000 nM | > 20000 nM
> 1000 nM | 910 nM | > 1000 nM |  |  | CC(=O)Oc1ccn2ncc(/C=N/N(C)S(=O)(=O)c3cc([N+](=O)[O-])ccc3C)c2c1 | 8200 nM | 8900 nM
700 nM | 110 nM | > 1000 nM |  |  | Cc1ccn2ncc(/C=N/N(C)S(=O)(=O)c3cc([N+](=O)[O-])ccc3C)c2c1 | 50 nM | 70 nM
3400 nM | 960 nM | > 10000 nM | 40 | 60 | Cc1ccc([N+](=O)[O-])cc1S(=O)(=O)N(C)/N=C/c1cnn2ccccc12 | 470 nM | 660 nM
> 1000 nM | > 1000 nM | > 1000 nM |  |  | Cc1ccc([N+](=O)[O-])cc1S(=O)(=O)N(C)/N=C/c1cnn2ccc(C(=O)N(C)C)cc12 | 10000 nM | 10000 nM
> 1000 nM | 530 nM | > 1000 nM |  |  | Cc1ccc([N+](=O)[O-])cc1S(=O)(=O)N(C)/N=C/c1cnn2ccc(C(N)=O)cc12 | 600 nM | 10000 nM
90 nM | 2.9 nM | 390 nM |  |  | Cc1ccc([N+](=O)[O-])cc1S(=O)(=O)N(C)/N=C/c1cnn2ccc(Cl)cc12 |  | 550 nM
2500 nM | 45 nM | 1800 nM |  |  | Cc1ccc([N+](=O)[O-])cc1S(=O)(=O)N(C)/N=C/c1cnn2cc(F)c(C#N)cc12 |  | 
> 1000 nM | 1100 nM | > 1000 nM |  |  | Cc1ccc([N+](=O)[O-])cc1S(=O)(=O)N(C)/N=C/c1cnn2ccc(C3CC3)cc12 | 740 nM | 670 nM
690 nM | 360 nM | > 1000 nM |  |  | COC(=O)c1ccn2ncc(/C=N/N(C)S(=O)(=O)c3cc([N+](=O)[O-])ccc3C)c2c1 | 1800 nM | 1500 nM
> 1000 nM | > 1000 nM | > 1000 nM |  |  | Cc1ccc2c(/C=N/N(C)S(=O)(=O)c3cc([N+](=O)[O-])ccc3C)cnn2c1 | 10000 nM | 8000 nM
41 nM | 2.4 nM | 30 nM |  |  | C#Cc1ccn2ncc(/C=N/N(C)S(=O)(=O)c3cc([N+](=O)[O-])ccc3C)c2c1 | 160 nM | 110 nM
> 1000 nM | 1600 nM | > 1000 nM |  |  | Cc1ccc([N+](=O)[O-])cc1S(=O)(=O)N(C)/N=C/c1cnn2c(C)cccc12 | 6000 nM | 1200 nM
> 1000 nM | > 1000 nM | > 1000 nM |  |  | Cc1ccc([N+](=O)[O-])cc1S(=O)(=O)N(C)/N=C/c1cnn2cc(Br)ccc12 | > 20000 nM | 4500 nM
170 nM | 16 nM | 370 nM |  |  | Cc1ccc([N+](=O)[O-])cc1S(=O)(=O)N(C)/N=C/c1cnn2ccc(I)cc12 | 40 nM | 50 nM
900 nM | 7 nM | 410 nM |  |  | C/C(=N\NS(=O)(=O)c1cc([N+](=O)[O-])ccc1C)c1cnn2ccc(C#N)cc12 | 1100 nM | 2100 nM

IC50 [1] | IC50 [3] | IC50 [4] | Ratio IC50 [6] | Ratio IC50 [7] | Structure (SMILES) | IC50 [2] | IC50 [5]
> 1000 nM | > 1000 nM | > 1000 nM |  |  | CNC(=O)c1ccn2ncc(/C=N/N(C)S(=O)(=O)c3cc([N+](=O)[O-])ccc3C)c2c1 | 10000 nM | 10000 nM
150 nM | 3.8 nM | 230 nM |  |  | Cc1ccc([N+](=O)[O-])cc1S(=O)(=O)N(C)/N=C/c1cnn2ccc(Br)cc12 | 310 nM | 50 nM
510 nM | 80 nM | 600 nM |  |  | C/C(=N\N(C)S(=O)(=O)c1cc([N+](=O)[O-])ccc1C)c1cnn2ccc(C#N)cc12 | 4400 nM | 7500 nM
> 1000 nM | 340 nM | > 1000 nM |  |  | Cc1ccc([N+](=O)[O-])cc1S(=O)(=O)N(C)/N=C/c1cnn2ccc(O)cc12 | > 20000 nM | > 20000 nM
440 nM | 10 nM | > 1000 nM |  |  | CC/C(=N\NS(=O)(=O)c1cc([N+](=O)[O-])ccc1C)c1cnn2ccc(C#N)cc12 | 88 nM | 360 nM
> 1000 nM | 610 nM | > 1000 nM |  |  | CCC/C(=N\N(C)S(=O)(=O)c1cc([N+](=O)[O-])ccc1C)c1cnn2ccc(C#N)cc12 | 680 nM | 2300 nM
> 1000 nM | > 1000 nM | > 1000 nM |  |  | Cc1ccc([N+](=O)[O-])cc1S(=O)(=O)N(C)/N=C/c1cnn2ccc(-c3ccccc3)cc12 | 10000 nM | 10000 nM
> 1000 nM | > 1000 nM | > 1000 nM |  |  | Cc1ccc([N+](=O)[O-])cc1S(=O)(=O)N(C)/N=C/c1cnn2cccc(Br)c12 | > 20000 nM | 6500 nM
220 nM | 30 nM | 480 nM |  |  | C/C(=N\NS(=O)(=O)c1cc([N+](=O)[O-])ccc1C)c1cnn2ccc(Br)cc12 | 420 nM | 350 nM
> 1000 nM | > 1000 nM | > 1000 nM |  |  | CCc1ccn2ncc(/C=N/N(C)S(=O)(=O)c3cc([N+](=O)[O-])ccc3C)c2c1 | 410 nM | 560 nM
> 1000 nM | 1200 nM | > 1000 nM |  |  | C/C(=N\N(C)S(=O)(=O)c1cc([N+](=O)[O-])ccc1C)c1cnn2ccc(Br)cc12 | > 20000 nM | > 20000 nM
310 nM | 39 nM | > 1000 nM |  |  | CCC/C(=N\NS(=O)(=O)c1cc([N+](=O)[O-])ccc1C)c1cnn2ccc(C#N)cc12 | 370 nM | 640 nM
> 1000 nM | 130 nM | > 1000 nM |  |  | C=Cc1ccn2ncc(/C=N/N(C)S(=O)(=O)c3cc([N+](=O)[O-])ccc3C)c2c1 | 990 nM | 580 nM
> 1000 nM | 390 nM | > 1000 nM |  |  | CC/C(=N\N(C)S(=O)(=O)c1cc([N+](=O)[O-])ccc1C)c1cnn2ccc(C#N)cc12 | 410 nM | 3700 nM
> 1000 nM | 150 nM | > 1000 nM |  |  | Cc1ccc([N+](=O)[O-])cc1S(=O)(=O)N(C)/N=C/c1cnn2ccc(C(F)(F)F)cc12 | 70 nM | 90 nM
580 nM | 13 nM | 620 nM |  |  | Cc1ccc([N+](=O)[O-])cc1S(=O)(=O)N/N=C/c1cnn2ccc(C#N)cc12 | 2600 nM | 4900 nM

Structure (SMILES) | IC50 [1] | IC50 [3] | IC50 [4] | Ratio IC50 [6] | Ratio IC50 [7] | IC50 [2] | IC50 [5]
COc1ccn2ncc(/C=N/N(C)S(=O)(=O)c3cc([N+](=O)[O-])ccc3C)c2c1 | > 1000 nM | 190 nM | > 1000 nM |  |  | 940 nM | 520 nM
